pEC50: −log10 of the molar value.
Columns and labels:
Plasmodium falciparum [1] = experiment: ST_JUDE: Plasmodium falciparum K1 EC50 (uM) as measured by SYBR green dye; format: functional, organism-based
Plasmodium falciparum [2] = experiment: ST_JUDE: Cytotoxicity against Plasmodium falciparum W2; format: functional, organism-based
Trypanosoma brucei = experiment: ST_JUDE: Cytotoxicity using luciferase to measure ATP as an indicator of the viability of Trypanosoma brucei; format: functional, organism-based
Plasmodium falciparum [3] = experiment: ST_JUDE: Cytotoxicity against Plasmodium falciparum D10 transfected with yeast DHOD; format: functional, organism-based
[4] = ST_JUDE: Cytotoxicity using luciferase to measure ATP as an indicator of the viability of human foreskin fibroblast cells (BJ); format: toxicity, cell-based
Plasmodium falciparum [5] = experiment: ST_JUDE: Cytotoxicity against Plasmodium falciparum K1; format: functional, organism-based
Procedure, shortened: (§1)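 Asexual P. falciparum grown in human erythrocytes, exposed to compounds for 72 h, and growth read as the DNA quantity in treated versus control cultures. Dose-response run at 12 concentrations from 10 μM to 5 nM.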

Plasmodium falciparum [6] = experiment: ST_JUDE: Cytotoxicity against Plasmodium falciparum Dd2; format: functional, organism-based
Plasmodium falciparum [7] = experiment: ST_JUDE: Cytotoxicity against Plasmodium falciparum SB-A6; format: functional, organism-based
[8] = ST_JUDE: Cytotoxicity using luciferase to measure ATP as an indicator of the viability of human epithelial hepatocellular carcinoma cells (HepG2); format: toxicity, cell-based
[9] = ST_JUDE: Cytotoxicity using luciferase to measure ATP as an indicator of the viability of human epithelial embryonic kidney cells (HEK293); format: toxicity, cell-based
Leishmania major = experiment: ST_JUDE: Cytotoxicity using Alamar Blue to measure viability of Leishmania major; format: functional, organism-based
Procedure, shortened: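 L. major promastigotes; drug susceptibility read with Alamar Blue.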

Plasmodium falciparum [10] = experiment: ST_JUDE: Plasmodium falciparum 3D7 EC50 (uM) as measured by SYBR green dye; format: functional, organism-based
Toxoplasma gondii = experiment: ST_JUDE: Growth inhibition of to Toxoplasma gondii, in human U-2OS cells, as measured by luciferase.; format: functional, organism-based; details: RH, U2OS
Procedure, shortened: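 T. gondii parasites engineered to express luciferase; drug sensitivity read by luminescence.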

Plasmodium falciparum [11] = experiment: ST_JUDE: Cytotoxicity against Plasmodium falciparum V1/S; format: functional, organism-based
[12] = ST_JUDE: Cytotoxicity using luciferase to measure ATP as an indicator of the viability of human Burkitt''s lymphoma lymphoblast cells (Raji); format: toxicity, cell-based
Plasmodium falciparum [13] = experiment: ST_JUDE: Cytotoxicity against Plasmodium falciparum 3D7; format: functional, organism-based; procedure, shortened: as §1

C[N+](C)(C)c1nc(N2CCOCC2)nc(N(c2ccccc2)c2ccccc2)n1 gave a pEC50 (Plasmodium falciparum [1]) of 5.74, a pEC50 (Plasmodium falciparum [2]) of 5.23 and a pEC50 (Trypanosoma brucei) of 5.25. For the same compound, the pEC50 (Plasmodium falciparum [3]) was 6.06, the pEC50 [4] was under 4.37 and the pEC50 (Plasmodium falciparum [5]) was 5.82. The pEC50 (Plasmodium falciparum [6]) was 5.89, the pEC50 (Plasmodium falciparum [7]) was 6.20 and the pEC50 [8] was under 4.37. For the same compound, the pEC50 [9] was under 4.37, the pEC50 (Leishmania major) was under 4.74 and the pEC50 (Plasmodium falciparum [10]) was 6.28. For the same compound, the pEC50 (Toxoplasma gondii) was under 4.63, the pEC50 (Plasmodium falciparum [11]) was 5.74 and the pEC50 [12] was 4.97. For the same compound, the pEC50 (Plasmodium falciparum [13]) was 6.40.

In the case of Oc1ccc(Br)cc1CN1CCN(Cc2cccc(F)c2)CC1, the pEC50 (Plasmodium falciparum [1]) was 5.88, the pEC50 (Plasmodium falciparum [2]) was 5.76 and the pEC50 (Trypanosoma brucei) was 4.59. For the same compound, the pEC50 (Plasmodium falciparum [3]) was 5.82, the pEC50 [4] was under 4.50 and the pEC50 (Plasmodium falciparum [5]) was 6.18. For the same compound, the pEC50 (Plasmodium falciparum [6]) was 5.82, the pEC50 (Plasmodium falciparum [7]) was 5.76 and the pEC50 [8] was under 4.50. It also gave a pEC50 [9] of under 4.50, a pEC50 (Leishmania major) of under 4.87 and a pEC50 (Plasmodium falciparum [10]) of 5.45. The pEC50 (Toxoplasma gondii) was under 4.76, the pEC50 (Plasmodium falciparum [11]) was 6.14 and the pEC50 [12] was under 4.50. The pEC50 (Plasmodium falciparum [13]) was 5.81.

Work on CCCO/C(O)=C1\C(C)=NC2=C(C(=O)CC(c3ccc(OC)cc3)C2)C1c1ccc([N+](=O)[O-])cc1 (stereo not given) yielded a pEC50 (Plasmodium falciparum [1]) of 5.97, a pEC50 (Plasmodium falciparum [2]) of under 4.93 and a pEC50 (Trypanosoma brucei) of 5.16. It also gave a pEC50 (Plasmodium falciparum [3]) of 5.81, a pEC50 [4] of under 4.34 and a pEC50 (Plasmodium falciparum [5]) of 5.97. The pEC50 (Plasmodium falciparum [6]) was 5.80, the pEC50 (Plasmodium falciparum [7]) was 5.99 and the pEC50 [8] was under 4.34. It also gave a pEC50 [9] of under 4.34, a pEC50 (Leishmania major) of under 4.71 and a pEC50 (Plasmodium falciparum [10]) of 6.19. For the same compound, the pEC50 (Toxoplasma gondii) was under 4.61, the pEC50 (Plasmodium falciparum [11]) was 5.83 and the pEC50 [12] was under 4.34. For the same compound, the pEC50 (Plasmodium falciparum [13]) was 5.52.

In the case of CC(O)(c1ccc(Cl)cc1)C(CN1CCCCC1)c1ccccc1 (stereo not given), the pEC50 (Plasmodium falciparum [1]) was 6.57, the pEC50 (Plasmodium falciparum [2]) was 5.11 and the pEC50 (Trypanosoma brucei) was 4.62. For the same compound, the pEC50 (Plasmodium falciparum [3]) was 5.27, the pEC50 [4] was under 4.30 and the pEC50 (Plasmodium falciparum [5]) was 6.19. It also gave a pEC50 (Plasmodium falciparum [6]) of 5.90, a pEC50 (Plasmodium falciparum [7]) of 5.37 and a pEC50 [8] of under 4.30. For the same compound, the pEC50 [9] was under 4.30, the pEC50 (Leishmania major) was under 4.66 and the pEC50 (Plasmodium falciparum [10]) was 6.04. It also gave a pEC50 (Toxoplasma gondii) of under 4.56, a pEC50 (Plasmodium falciparum [11]) of 5.88 and a pEC50 [12] of under 4.30. For the same compound, the pEC50 (Plasmodium falciparum [13]) was 5.66.

CCCO/C(O)=C1\C(C)=NC2=C(C(=O)CC(c3ccc(OC)c(OC)c3)C2)C1c1cccc(Cl)c1 (stereo not given) gave a pEC50 (Plasmodium falciparum [1]) of 6.73, a pEC50 (Plasmodium falciparum [2]) of 6.23 and a pEC50 (Trypanosoma brucei) of 5.29. It also gave a pEC50 (Plasmodium falciparum [3]) of 6.48, a pEC50 [4] of under 4.42 and a pEC50 (Plasmodium falciparum [5]) of 6.37. It also gave a pEC50 (Plasmodium falciparum [6]) of 5.99, a pEC50 (Plasmodium falciparum [7]) of 6.70 and a pEC50 [8] of under 4.42. It also gave a pEC50 [9] of under 4.42, a pEC50 (Leishmania major) of under 4.79 and a pEC50 (Plasmodium falciparum [10]) of 6.27. The pEC50 (Toxoplasma gondii) was under 4.68, the pEC50 (Plasmodium falciparum [11]) was 6.29 and the pEC50 [12] was under 4.42. The pEC50 (Plasmodium falciparum [13]) was 6.14.

CCCO/C(O)=C1\C(C)=NC2=C(C(=O)CC(c3ccc(OC)c(OC)c3)C2)C1c1ccccc1Cl (stereo not given) showed a pEC50 (Plasmodium falciparum [1]) of 7.78, a pEC50 (Plasmodium falciparum [2]) of 7.77 and a pEC50 (Trypanosoma brucei) of 5.03. The pEC50 (Plasmodium falciparum [3]) was 7.43, the pEC50 [4] was under 4.41 and the pEC50 (Plasmodium falciparum [5]) was 7.43. For the same compound, the pEC50 (Plasmodium falciparum [6]) was 7.30, the pEC50 (Plasmodium falciparum [7]) was 7.58 and the pEC50 [8] was under 4.41. It also gave a pEC50 [9] of under 4.41, a pEC50 (Leishmania major) of under 4.78 and a pEC50 (Plasmodium falciparum [10]) of 7.61. It also gave a pEC50 (Toxoplasma gondii) of under 4.67, a pEC50 (Plasmodium falciparum [11]) of 7.18 and a pEC50 [12] of under 4.41. It also gave a pEC50 (Plasmodium falciparum [13]) of 7.12.

In the case of CCCO/C(O)=C1\C(C)=NC2=C(C(=O)CC(c3ccc(OC)c(OC)c3)C2)C1c1cccc(C)c1 (stereo not given), the pEC50 (Plasmodium falciparum [1]) was 6.41, the pEC50 (Plasmodium falciparum [2]) was 5.34 and the pEC50 (Trypanosoma brucei) was 4.95. The pEC50 (Plasmodium falciparum [3]) was 6.34, the pEC50 [4] was under 4.35 and the pEC50 (Plasmodium falciparum [5]) was 6.41. The pEC50 (Plasmodium falciparum [6]) was 5.87, the pEC50 (Plasmodium falciparum [7]) was 6.53 and the pEC50 [8] was 4.39. It also gave a pEC50 [9] of under 4.35, a pEC50 (Leishmania major) of under 4.72 and a pEC50 (Plasmodium falciparum [10]) of 6.24. The pEC50 (Toxoplasma gondii) was under 4.61, the pEC50 (Plasmodium falciparum [11]) was 6.20 and the pEC50 [12] was under 4.35. It also gave a pEC50 (Plasmodium falciparum [13]) of 6.14.

For COc1ccc(C2CC(=O)C3=C(C2)NC(=O)CC3c2ccc(OC)c(OC)c2)cc1 (stereo not given), the pEC50 (Plasmodium falciparum [1]) was 5.88, the pEC50 (Plasmodium falciparum [2]) was 5.66 and the pEC50 (Trypanosoma brucei) was under 4.36. The pEC50 (Plasmodium falciparum [3]) was 5.78, the pEC50 [4] was under 4.34 and the pEC50 (Plasmodium falciparum [5]) was 5.82. For the same compound, the pEC50 (Plasmodium falciparum [6]) was 5.88, the pEC50 (Plasmodium falciparum [7]) was 5.63 and the pEC50 [8] was under 4.34. The pEC50 [9] was under 4.34, the pEC50 (Leishmania major) was under 4.71 and the pEC50 (Plasmodium falciparum [10]) was 6.04. It also gave a pEC50 (Toxoplasma gondii) of under 4.60, a pEC50 (Plasmodium falciparum [11]) of under 4.93 and a pEC50 [12] of under 4.34. The pEC50 (Plasmodium falciparum [13]) was 5.91.

CCOc1ccc(N(C(C)=O)C2=C(N3CCOCC3)C(=O)c3ccccc3C2=O)cc1 gave a pEC50 (Plasmodium falciparum [1]) of 6.66, a pEC50 (Plasmodium falciparum [2]) of 5.73 and a pEC50 (Trypanosoma brucei) of 5.53. The pEC50 (Plasmodium falciparum [3]) was 7.58, the pEC50 [4] was 5.02 and the pEC50 (Plasmodium falciparum [5]) was 7.00. For the same compound, the pEC50 (Plasmodium falciparum [6]) was 6.31, the pEC50 (Plasmodium falciparum [7]) was 7.23 and the pEC50 [8] was 5.22. The pEC50 [9] was 4.88, the pEC50 (Leishmania major) was under 4.80 and the pEC50 (Plasmodium falciparum [10]) was 7.26. It also gave a pEC50 (Toxoplasma gondii) of 5.28, a pEC50 (Plasmodium falciparum [11]) of 7.29 and a pEC50 [12] of 5.34. The pEC50 (Plasmodium falciparum [13]) was 7.16.

With COC(=O)c1ccc(NC(=O)C2c3ccccc3C(=O)N(CC(C)C)C2c2cccs2)cc1 (stereo not given) the pEC50 (Plasmodium falciparum [1]) was 5.91, the pEC50 (Plasmodium falciparum [2]) was under 5.00 and the pEC50 (Trypanosoma brucei) was 5.63. For the same compound, the pEC50 (Plasmodium falciparum [3]) was 5.87, the pEC50 [4] was under 4.41 and the pEC50 (Plasmodium falciparum [5]) was 5.82. The pEC50 (Plasmodium falciparum [6]) was 5.90, the pEC50 (Plasmodium falciparum [7]) was 5.65 and the pEC50 [8] was under 4.41. For the same compound, the pEC50 [9] was under 4.41, the pEC50 (Leishmania major) was under 4.78 and the pEC50 (Plasmodium falciparum [10]) was 6.00. It also gave a pEC50 (Toxoplasma gondii) of under 4.67, a pEC50 (Plasmodium falciparum [11]) of 5.76 and a pEC50 [12] of under 4.41. It also gave a pEC50 (Plasmodium falciparum [13]) of 5.94.

— ChEMBL document CHEMBL1154198, “Chemical genetics of Plasmodium falciparum” (Nature, 2010)
